Not all results are given here.
HKDC1 act: activators of human hexokinase HKDC1; Q2TB90; recombinant HKDC1, G6PDH/diaphorase resazurin fluorescence; active compounds read low; activity change, negative = activation, % at 20 µM; 340,000 tested, 0.056% active; AID 493187;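 active = activation of 40% or more at 20 µM, a change of -40% or lower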
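Material: in-house human HKDC1 enzyme, G6PDH and diaphorase coupling enzymes | Quantity: HKDC1 at 5 µg/mL final | Medium: Tris buffer at pH 8.0 containing MgCl2 | Compound dosing: 20 µM single dose | Schedule: 90 min reaction at room temperature, dark | Measured by: Resorufin fluorescence, 525/613 nm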
Large screens that a line does not name were inactive.

Cc1ccc(C)c(S(=O)(=O)Nc2ccc(O)c3ccccc23)c1	none
C/C(=N\NC(=O)c1cc(C2CC2)nc2ccccc12)c1ccc(O)cc1O	HKDC1 act -44
Cc1ccccc1Nc1nc(N)nc(CSc2nnc3sc4ccccc4n23)n1	none
O=C(CSc1nnc(CCCN2C(=O)c3cccc4cccc(c34)C2=O)n1-c1ccccc1)N1CCN(CCO)CC1	none
N=C1/C(=C/c2coc3ccccc3c2=O)C(=O)N=C2SC(c3ccco3)=NN12	none
COc1cc(/C=C2\SC(=O)N(c3cccc(Cl)c3)C2=O)cc([N+](=O)[O-])c1O	none
COc1ccccc1NC(=S)NN=C(C)c1ccccn1	HKDC1 act -41
O=C1C(Cl)=C(NCCc2ccccc2)C(=O)c2ccccc21	none
COc1cc(OC)c(OC)cc1CCC(C)NCCC(c1ccccc1)c1ccccc1 (stereo not given)	none
O=C(O)c1ccc(S(=O)(=O)/N=C2\C=C(Nc3ccccc3F)C(=O)c3ccccc32)cc1	none
O=C(N/N=C/c1ccc(O)cc1O)c1ccc(CN2C(=O)c3cccc4cccc2c34)cc1	HKDC1 act -41
O=C1C(N2CCOCC2)=C(n2nnc3ccccc32)C(=O)c2ccccc21	none
C=CCN1C=C2C(=O)C(C)(OC(=O)CCC(=O)OC)C(=O)C(Br)=C2C=C1c1ccc(OC)cc1 (stereo not given)	none
COc1ccc(-c2oc(NC(=O)CCl)c(C#N)c2-c2ccc(OC)cc2)cc1	none
COc1ccc(C(=O)/C=C/Sc2nc3ccccc3o2)cc1	none
O=C(N/N=C/c1ccc[nH]1)c1sc2ccccc2c1Cl	HKDC1 act -42
COc1ccc(S(=O)(=O)/N=C2/C=CC(=O)C(C)=C2C)cc1	none
Cc1cc(C)n2nc(SCc3nnc(SCc4ccccc4C)s3)nc2n1	none
O=C(CN(C(=O)CCC(=O)Nc1ccccn1)c1ccc2c(c1)OCO2)NCc1ccc(F)cc1	HKDC1 act -46
O=c1c2ccccc2nc(/C=C/c2cccnc2)n1Cc1ccccc1	none
O=C(O)c1ccc(-c2ccc(/C=c3/sc4nc5ccccc5n4c3=O)o2)cc1Cl	none
O=c1cc(O)c2sc(Nc3ccc(Cl)c(F)c3)nc2[nH]1	none
C[n+]1c(-c2ccccc2)cc2c(=Cc3ccccc3)c3ccccc3n21	none
O=C1C(C2=C(O)c3ccccc3C2=O)=Nc2ccccc21	HKDC1 act -242
COC(=O)CCC(=O)OC1(C)C(=O)C2=CN(C3CCCC3)C(c3ccc(OC)cc3)=CC2=C(Br)C1=O (stereo not given)	none
Cc1ccc(S(=O)(=O)Nc2c(O)ccc3ccccc23)cc1	none
O=C(CN1CCCc2ccccc21)N/N=C/c1ccc(O)cc1O	HKDC1 act -43
COc1ccc(C2=CC3=C(Br)C(=O)C(C)(OC(=O)c4cccs4)C(=O)C3=CO2)cc1 (stereo not given)	none
COCCN(C(=O)COC(=O)c1cc2c(s1)CCC2)c1c(N)n(Cc2ccccc2)c(=O)[nH]c1=O	none
C=CCn1c(SCC(=O)Nc2sc3c(c2C#N)CCC(C)C3)nc2cc(C(=O)O)ccc2c1=O (stereo not given)	none
O=C(CCl)N(c1ccc(Cl)cc1)c1c[nH]c2ccccc12	none
O=NNc1nc2ccccc2n1Cc1ccccc1	HKDC1 act -40
Cc1ccc2cc(C=C(C#N)C#N)c(N3CCCCC3)nc2c1	none
O=C(O)CN1C(=O)/C(=C2\C(=O)N(Cc3ccccc3Cl)c3ccccc32)SC1=S	none
COc1ccc(C2=NNC(=Nc3cc(S(=O)(=O)N(C)C)ccc3C)SC2)c(OC)c1	HKDC1 act -125
O=C(c1c[nH]c(C(=O)C(Cl)(Cl)Cl)c1)c1c(F)cccc1F	none
CC(=NNC(=S)N1CCN(C2CCCCCC2)CC1)c1ccccn1	HKDC1 act -42
COC(=O)c1ccccc1NC1=C/C(=N\S(=O)(=O)c2ccc(C(=O)O)cc2)c2ccccc2C1=O	none
COc1cc(C2c3c([nH]c(=O)[nH]c3=O)Nc3ccc4ccccc4c32)cc(OC)c1OC (stereo not given)	none
CCCc1nc2c(c(=O)c3ccccc3n2C)c(=O)n1-c1ccc(F)cc1	none
CC(=O)n1cc(N(C(=O)CCl)c2ccc([N+](=O)[O-])cc2)c2ccccc21	none
O=C(c1c[nH]c(C(=O)C(Cl)(Cl)Cl)c1)c1ccccc1F	none
CC(=O)C1=C(c2ccc(Br)cc2)C(=O)c2ccccc2C1=O	none
COC1(NS(=O)(=O)c2ccc(Br)cc2)C(C)=CC(=O)C=C1C	none
Cn1cnnc1SC1c2cccc3cccc(c23)C1NS(=O)(=O)c1ccccc1 (stereo not given)	HKDC1 act -49
COC1=CC(=O)C(OC)=C(OC)C1=O	none
Cc1cc(SCC(=O)c2cccc([N+](=O)[O-])c2)nc(=O)[nH]1	HKDC1 act -54
O=C(OCn1ncc(Cl)c(Cl)c1=O)c1ccc(C(F)(F)F)cc1	none
O=c1[nH][nH]c2c(N=Cc3ccccc3O)ccc(F)c12	none
O=[N+]([O-])c1ccc(NN=Cc2ccc(O)cc2O)nc1	none
COc1ccc(N=C2NN=C(c3ccc4c(c3)OCCO4)CS2)cc1	HKDC1 act -84
Cc1ccc(/C=C/C(=O)c2ccc([N+](=O)[O-])o2)cc1	none
S=C1Cc2ccccc2N1	HKDC1 act -303
Cc1ccccc1NC(=S)N/N=C/c1ccc(O)cc1O	HKDC1 act -42
COP(=O)(OC)c1ccc(NCc2cc(O)ccc2O)cc1	none
CCOC(=O)c1cc2c(=Cc3ccc(N(C)C)cc3)c3ccccc3n2[n+]1C	none
CC(=O)C1=C(c2cccc([N+](=O)[O-])c2)N(C(C)=O)n2c(C)nnc2S1	HKDC1 act -308
Cc1ccc(S(=O)(=O)N2CCN(C(=O)CN3C(=O)NC4(CCCCC4)C3=O)CC2)c(C)c1	none
CC(=O)Nc1ccc(S(=O)(=O)NCCC(=O)OC(C)C(=O)c2ccc(C)cc2)cc1 (stereo not given)	none
CN(C)c1ccc2nc3ccc(=[N+](C)C)cc-3sc2c1	none
O=C1NC(=S)S/C1=C\C=C\c1ccc([N+](=O)[O-])o1	none
COc1ccc(-c2nc3c(c(=O)n(C)c(=O)n3C)n2CC2CC(c3ccccc3)=NO2)cc1OC (stereo not given)	HKDC1 act -48
O=C(Nc1ccc(Cl)c(Cl)c1)Nc1nnc(-c2ccncc2)s1	none
CCOC(=O)C(C(=O)OCC)c1cc(Br)c2noc3c2c1C(=O)c1ccccc1-3	none
Cc1cc2cc(CCNC(=O)c3cccc([N+](=O)[O-])c3)c(=O)[nH]c2cc1C	none
Cc1ccc(NC2c3ncccc3C(=O)N2c2ccccc2C)cc1C (stereo not given)	none
COc1cc2c(C#N)c(N3CCc4ccccc4C3)nc(N)c2c(N)n1	none
CCC[n+]1c2ccccc2cc2ccccc21	none
COC(=O)Cn1c2ccc(F)cc2c2nc(C)sc21	HKDC1 act -92
NC(=O)[C@H]1CC2(CC(c3cccc(NC(=O)[C@H]4CCC(=O)N4)c3)=NO2)CN1C(=O)c1ccccc1 (stereo not given in full)	none
Cc1ccc(C(=O)c2c(C)oc3c2C(=O)C(=O)c2ccccc2-3)cc1	none
Cc1ccc(S(=O)(=O)N(C(=O)c2ccco2)c2cc3sc(=O)oc3c3ccccc23)cc1	none
Cc1cc(C(=O)CCl)c(C)n1CCc1ccc(Cl)cc1	none
CC1(OC(=O)C2CCCC2)C(=O)C=C2C=C(c3ccsc3)N(CCc3c[nH]c4ccccc34)C=C2C1=O (stereo not given)	none
COc1cc([N+](=O)[O-])ccc1-c1ccc(/C=C2\C(=O)ON=C2c2ccccc2)o1	none
CC(=NNC(=S)N1CC2CCC(CC2)C1)c1cnccn1	HKDC1 act -47
Cc1cccc(-n2c3nc(=O)[nH]c(=O)c-3cc3cc([N+](=O)[O-])ccc32)c1	none
COc1ccccc1/C=C\C(=O)NCC(=O)N/N=C/c1ccc(O)cc1O	HKDC1 act -41
COc1cc(/C=C2\SC(=Nc3ccc(Cl)c(C(=O)O)c3)NC2=O)c(Br)c(Br)c1O	none
COc1ccc(OC)c2[nH]c(=O)c(CCNC(=O)c3cc4ccccc4o3)cc12	none
COc1cc2c(cc1OC)C(c1cc(Br)ccc1F)N(C(=O)CCl)CC2 (stereo not given)	none

Screening results: PubChem, Sanford-Burnham Center for Chemical Genomics
